In ChEMBL document CHEMBL5674875, “RUNX2 expression in thyroid and breast cancer requires the cooperation of three non-redundant enhancers under the control of BRD4 and c-JUN” (Nucleic Acids Res, 2017):
pIC50: −log10 of the molar value. Active and inactive are the calls of the source. The rule behind the calls is not given here.

Columns and labels:
TPC1 [1] = test: Inhibition of c-MYC expression in human TPC1 cells at 0.25 to 1 uM after 6 to 24 hrs by qRT-PCR analysis; type: functional, cell-based; settings: dose 0.25-1 µM, time 6-24 hrs
How it was run: (§1)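 Cells in DMEM/10% FBS were treated with the indicated compound concentrations or DMSO mock. Total RNA was purified and reverse-transcribed, and transcript levels were measured by EvaGreen-based qRT-PCR.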

BCPAP [2] = test: Inhibition of c-MYC expression in human BCPAP cells at 0.25 to 1 uM after 6 to 24 hrs by qRT-PCR analysis; type: functional, cell-based; settings: dose 0.25-1 µM, time 6-24 hrs; how it was run: as §1
TPC1 [3] = test: Anti-proliferative activity against human TPC1 cells assessed as reduction in cell proliferation incubated for 72 hrs; type: functional, cell-based; settings: TPC1, 72 h
How it was run: (§2)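 Cells grown in DMEM with 10% fetal bovine serum at 37°C/5% CO2, then exposed to a series of compound concentrations or DMSO mock. Proliferation curves were recorded for each line.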

[4] = target: Mediator of RNA polymerase II transcription subunit 1 (Homo sapiens) (UniProt Q15648); test: Partial inhibition of MED1 in human MCF7 cells assessed as partial reduction of […] binding to all active RUNX2 regulatory elements (ENH3,ENH13) at 1 uM by ChIP analysis; type: cell-based
Sequence of Mediator of RNA polymerase II transcription subunit 1 (Homo sapiens) (Q15648 whole entry): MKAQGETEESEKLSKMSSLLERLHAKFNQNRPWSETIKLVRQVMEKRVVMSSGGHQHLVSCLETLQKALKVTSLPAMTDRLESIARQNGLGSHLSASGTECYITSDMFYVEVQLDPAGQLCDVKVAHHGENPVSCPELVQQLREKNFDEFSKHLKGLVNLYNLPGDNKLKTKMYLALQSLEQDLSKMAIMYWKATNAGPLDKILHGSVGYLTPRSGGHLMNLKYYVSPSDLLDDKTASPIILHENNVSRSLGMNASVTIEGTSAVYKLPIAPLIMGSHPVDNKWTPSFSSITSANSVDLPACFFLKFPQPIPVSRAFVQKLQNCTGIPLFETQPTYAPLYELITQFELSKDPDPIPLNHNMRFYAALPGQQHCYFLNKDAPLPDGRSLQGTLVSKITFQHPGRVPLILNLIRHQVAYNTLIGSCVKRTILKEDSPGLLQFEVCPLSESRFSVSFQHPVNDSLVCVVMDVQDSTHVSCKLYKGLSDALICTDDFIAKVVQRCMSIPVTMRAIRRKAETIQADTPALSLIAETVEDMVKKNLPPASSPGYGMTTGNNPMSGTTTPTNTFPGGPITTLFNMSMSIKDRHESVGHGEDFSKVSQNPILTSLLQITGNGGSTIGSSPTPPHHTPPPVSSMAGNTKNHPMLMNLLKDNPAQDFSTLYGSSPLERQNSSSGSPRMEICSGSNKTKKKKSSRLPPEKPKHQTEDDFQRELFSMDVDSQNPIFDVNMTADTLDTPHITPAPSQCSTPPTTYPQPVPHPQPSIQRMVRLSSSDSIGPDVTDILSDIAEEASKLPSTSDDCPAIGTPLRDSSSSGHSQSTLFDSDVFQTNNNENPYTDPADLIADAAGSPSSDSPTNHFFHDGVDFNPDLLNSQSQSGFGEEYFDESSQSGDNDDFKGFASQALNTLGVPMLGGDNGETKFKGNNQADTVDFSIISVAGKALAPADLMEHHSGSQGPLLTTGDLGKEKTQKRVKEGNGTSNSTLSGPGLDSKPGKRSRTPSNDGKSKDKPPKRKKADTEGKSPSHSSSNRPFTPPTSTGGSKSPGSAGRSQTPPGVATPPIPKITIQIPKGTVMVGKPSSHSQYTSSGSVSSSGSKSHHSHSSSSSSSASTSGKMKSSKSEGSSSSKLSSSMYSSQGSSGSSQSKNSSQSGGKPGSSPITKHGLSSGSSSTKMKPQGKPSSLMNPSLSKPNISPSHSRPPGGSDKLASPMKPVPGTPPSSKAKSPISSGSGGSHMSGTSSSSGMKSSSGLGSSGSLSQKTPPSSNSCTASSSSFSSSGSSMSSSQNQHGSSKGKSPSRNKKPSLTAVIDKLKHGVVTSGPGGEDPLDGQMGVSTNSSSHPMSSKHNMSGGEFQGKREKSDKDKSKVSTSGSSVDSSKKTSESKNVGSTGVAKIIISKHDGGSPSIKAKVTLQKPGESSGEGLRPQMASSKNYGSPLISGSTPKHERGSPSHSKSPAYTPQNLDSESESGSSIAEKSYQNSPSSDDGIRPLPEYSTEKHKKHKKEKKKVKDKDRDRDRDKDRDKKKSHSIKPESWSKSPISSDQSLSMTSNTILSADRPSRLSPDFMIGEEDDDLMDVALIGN
How it was run: (§3)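 Cells were treated with 1 μM compound or DMSO mock, 24 h unless otherwise specified. ChIP used anti-MED1 antibody at the RUNX2 P2 promoter and active enhancer regions. An unrelated region upstream of P2 served as negative control. Enrichment is expressed as percentage of input.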

MDA-MB-231 [5] = test: Anti-proliferative activity against human MDA-MB-231 cells assessed as reduction in cell proliferation incubated for 72 hrs; type: functional, cell-based; settings: MDA-MB-231, 72 h; how it was run: as §2
[6] = target: Mediator of RNA polymerase II transcription subunit 1 (Homo sapiens) (UniProt Q15648); test: Inhibition of MED1 in human MDA-MB-231 cells assessed as reduction of […] binding to all active RUNX2 regulatory elements (ENH11,ENH13) at 1 uM by ChIP analysis; type: cell-based; how it was run: as §3
[7] = target: Mediator of RNA polymerase II transcription subunit 1 (Homo sapiens) (UniProt Q15648); test: Inhibition of MED1 in human TPC1 cells assessed as reduction of […] binding to all active RUNX2 regulatory elements (ENH11,ENH13) at 1 uM by ChIP analysis; type: cell-based; how it was run: as §3
BCPAP [8] = test: Anti-proliferative activity against human BCPAP cells assessed as reduction in cell proliferation incubated for 72 hrs; type: functional, cell-based; how it was run: as §2
[9] = target: Mediator of RNA polymerase II transcription subunit 1 (Homo sapiens) (UniProt Q15648); test: Inhibition of MED1 in human BCPAP cells assessed as reduction of […] binding to all active RUNX2 regulatory elements (ENH11) at 1 uM by ChIP analysis; type: cell-based; how it was run: as §3
MDA-MB-231 [10] = test: Inhibition of c-MYC expression in human MDA-MB-231 cells at 0.25 to 1 uM after 6 to 24 hrs by qRT-PCR analysis; type: functional, cell-based; settings: dose 0.25-1 µM, time 6-24 hrs; how it was run: as §1
MCF7 [11] = test: Anti-proliferative activity against human MCF7 cells assessed as reduction in cell proliferation incubated for 72 hrs; type: functional, cell-based; settings: MCF7, 72 h; how it was run: as §2
MCF7 [12] = test: Inhibition of c-MYC expression in human MCF7 cells at 0.25 to 1 uM after 6 to 24 hrs by qRT-PCR analysis; type: functional, cell-based; settings: dose 0.25-1 µM, time 6-24 hrs; how it was run: as §1

Cc1sc2c(c1C)C(c1ccc(Cl)cc1)=N[C@@H](CC(=O)OC(C)(C)C)c1nnc(C)n1-2
inhibition (TPC1 [1]): inactive | inhibition (BCPAP [2]): inactive | pIC50 (TPC1 [3]): 6.34 | inhibition [4]: Active | pIC50 (MDA-MB-231 [5]): 6.29 | inhibition [6]: Active | inhibition [7]: Active | pIC50 (BCPAP [8]): 6.60 | inhibition [9]: Active | inhibition (MDA-MB-231 [10]): inactive | pIC50 (MCF7 [11]): 4.92 | inhibition (MCF7 [12]): inactive
